These results are taken from ChEMBL document CHEMBL4627411, “Novel Piperidinyl-Azetidines as Potent and Selective CCR4 Antagonists Elicit Antitumor Response as a Single Agent and in Combination with Checkpoint Inhibitors” (J Med Chem, 2020).

Usually bioavailability stands for the share of a dose that reaches the circulation, judged against a reference dose that is usually intravenous. Broadly, the clearance is a measure of how efficiently the substance is removed, as volume per time. The IC50 is the concentration that gives 50% inhibition. A word on the AUC(0-t): it is exposure summed from dosing to a finite time, without extrapolation to infinity.

Data set [1] can be described thus: Oral bioavailability in rat at 2 mg/kg. The data set is classed as ADME, organism-based. The following applies: in vivo. Put shortly: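 Rat in vivo PK. Oral dose of 2 mg/kg; %F derived.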
The nature of data set [2]: Clearance in mouse at 0.5 mg/kg, iv. The data set is classed as ADME, organism-based. As to conditions: in vivo.
Data set [3] has as its target C-C chemokine receptor type 5 (Homo sapiens) (UniProt P51681). Put plainly: Antagonist activity at human Gi/G0-coupled CCR5 receptor expressed in CHOK1 cells assessed as inhibition of CCL3-induced beta arrestin2 recruitment at 500 nM preincubated for 30 mins followed by CCL3 stimulation and measured after 90 to 180 mins by pathhunter assay. The following applies: CHO-K1. The data set is classed as cell-based. A general note: Arrestin recruitment assays detect the binding of arrestin to an activated receptor.

Data set [4] concerns the target C-C chemokine receptor type 6 (Homo sapiens) (UniProt P51684). Briefly: Antagonist activity at human Gi/G0-coupled CCR6 receptor expressed in CHOK1 cells assessed as inhibition of CCL20-induced beta arrestin2 recruitment at 500 nM preincubated for 30 mins followed by CCL20 stimulation and measured after 90 to 180 mins by pathhunter assay. The data set is classed as cell-based. As to conditions: CHO-K1.

The nature of data set [5]: Clearance in dog at 0.5 mg/kg, iv. The data set is classed as ADME, organism-based, Canis lupus familiaris. As to conditions: in vivo.
The nature of data set [6]: Clearance in cynomolgus monkey at 0.5 mg/kg, iv. Type of data set: ADME, organism-based, Macaca fascicularis. The following applies: in vivo.
The subject of a further data set is Panc02. Put plainly: Antitumor activity against mouse Panc02 cells implanted in po dosed C57BL/6 mouse assessed as inhibition of GFP-positive Treg cell migration in to tumor micro environment administered 30 mins prior to Treg cell population addition followed by daily compound dosing for 5 days and measured on day 6 by flow cytometry analysis. Type of data set: functional, organism-based. Put shortly: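 Pan02 pancreatic ductal adenocarcinoma mice. Oral compound at several doses; adoptively transferred GFP+ iTreg counted in the tumor, with spleen, skin and lung also examined.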
In general terms: Flow cytometry measures light scatter and fluorescence of single cells or particles in a stream.

For data set [7], the target named is Chemerin-like receptor 1 (Homo sapiens) (UniProt Q99788). Briefly: Antagonist activity at human CMKLR1 expressed in CHOK1 cells assessed as inhibition of chemerin-induced beta arrestin2 recruitment at 500 nM preincubated for 30 mins followed by chemerin stimulation and measured after 90 to 180 mins by pathhunter assay. As to conditions: CHO-K1. The data set is classed as cell-based.

In another data set the test system is Cytochrome P450. Put plainly: Induction of CYP450 (unknown origin). The data set is classed as ADME, protein assay. The following applies: human.
Data set [8] has as its target C-X-C chemokine receptor type 2 (Homo sapiens) (UniProt P25025). Put plainly: Antagonist activity at human Gi/G0-coupled CXCR2 assessed as inhibition of CXCL8-induced beta arrestin2 recruitment at 500 nM preincubated for 30 mins followed by CXCL8 stimulation and measured after 90 to 180 mins by pathhunter assay.
Data set [9] deals with C-C chemokine receptor type 7 (Homo sapiens) (UniProt P32248). Put plainly: Antagonist activity at human Gi/G0-coupled CCR7 receptor assessed as inhibition of CCL19-induced beta arrestin2 recruitment at 500 nM preincubated for 30 mins followed by CCL19 stimulation and measured after 90 to 180 mins by pathhunter assay.
The target of another data set is Cytochrome P450 2D6 (Homo sapiens, UniProt P10635). Briefly: Inhibition of CYP2D6 in human liver microsomes using bufuralol hydrochloride salt as substrate incubated for 20 mins in presence of NADPH by LC-MS/MS analysis. Type of data set: ADME.
Data set [10] deals with C-C chemokine receptor type 8 (Homo sapiens) (UniProt P51685). Briefly: Antagonist activity at human CCR8 receptor assessed as inhibition of CCL1-induced beta arrestin2 recruitment at 500 nM preincubated for 30 mins followed by CCL1 stimulation and measured after 90 to 180 mins by pathhunter assay.
Another data set has as its system CT26. Put plainly: Antitumor activity against mouse CT26 cells allografted in Balb/c mouse assessed as reduction in tumor volume at 50 mg/kg, po qd for 28 days starting from 3 days post inoculation measured twice weekly. Type of data set: functional, organism-based.
Data set [11] addresses C-C chemokine receptor type 1 (Homo sapiens) (UniProt P32246). Put plainly: Antagonist activity at human Gi/G0-coupled CCR1 receptor assessed as inhibition of CCL3-induced beta arrestin2 recruitment at 500 nM preincubated for 30 mins followed by CCL3 stimulation and measured after 90 to 180 mins by pathhunter assay.
In data set [12] the target is C-C chemokine receptor type 10 (Homo sapiens) (UniProt P46092). Put plainly: Antagonist activity at human Gi/G0-coupled CCR10 receptor expressed in human U2OS cells assessed as inhibition of CCL27-induced beta arrestin2 recruitment at 500 nM preincubated for 30 mins followed by CCL27 stimulation and measured after 90 to 180 mins by pathhunter assay. Type of data set: cell-based.

For data set [13], the target named is C-X-C chemokine receptor type 1 (Homo sapiens) (UniProt P25024). Briefly: Antagonist activity at human Gi/G0-coupled CXCR1 expressed in CHOK1 cells assessed as inhibition of CXCL8-induced beta arrestin2 recruitment at 500 nM preincubated for 30 mins followed by CXCL8 stimulation and measured after 90 to 180 mins by pathhunter assay. The following applies: CHO-K1. The data set is classed as cell-based.

Data set [14] is described as follows: AUC (0 to last) in mouse at 2 mg/kg, po. The following applies: in vivo. Type of data set: ADME, organism-based. Set-up: dose 2 mg/kg, time 0 - last, route oral.
Data set [15] concerns the target C-X-C chemokine receptor type 5 (Homo sapiens) (UniProt P32302). Briefly: Antagonist activity at human Gi/G0-coupled CXCR5 assessed as inhibition of CXCL13-induced beta arrestin2 recruitment at 500 nM preincubated for 30 mins followed by CXCL13 stimulation and measured after 90 to 180 mins by pathhunter assay.
Data set [16] deals with C-C chemokine receptor type 9 (Homo sapiens) (UniProt P51686). Briefly: Antagonist activity at human Gi/G0-coupled CCR9 receptor expressed in CHOK1 cells assessed as inhibition of CCL25-induced beta arrestin2 recruitment at 500 nM preincubated for 30 mins followed by CCL25 stimulation and measured after 90 to 180 mins by pathhunter assay. The data set is classed as cell-based. As to conditions: CHO-K1.

Data set [17] in a line: Clearance in rat at 0.5 mg/kg, iv. The following applies: in vivo. The data set is classed as ADME, organism-based. The gist of the method: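 Rat in vivo PK. Single IV dose of 0.5 mg/kg; clearance in mL/min/kg.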

Active and inactive are the calls of the source. No cut-off for these calls is given here.

C-X-C chemokine receptor type 2 (Homo sapiens), sequence (P25025 whole entry): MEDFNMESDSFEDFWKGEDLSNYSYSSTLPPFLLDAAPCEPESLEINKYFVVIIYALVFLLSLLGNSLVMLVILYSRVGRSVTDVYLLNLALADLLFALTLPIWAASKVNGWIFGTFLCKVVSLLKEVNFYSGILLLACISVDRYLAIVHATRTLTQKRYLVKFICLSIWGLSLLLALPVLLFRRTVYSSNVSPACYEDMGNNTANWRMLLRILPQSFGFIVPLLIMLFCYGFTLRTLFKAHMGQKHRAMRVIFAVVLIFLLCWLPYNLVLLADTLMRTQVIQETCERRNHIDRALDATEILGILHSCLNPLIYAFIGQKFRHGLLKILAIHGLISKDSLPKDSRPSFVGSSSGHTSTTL
Chemerin-like receptor 1 (Homo sapiens), sequence (Q99788 whole entry): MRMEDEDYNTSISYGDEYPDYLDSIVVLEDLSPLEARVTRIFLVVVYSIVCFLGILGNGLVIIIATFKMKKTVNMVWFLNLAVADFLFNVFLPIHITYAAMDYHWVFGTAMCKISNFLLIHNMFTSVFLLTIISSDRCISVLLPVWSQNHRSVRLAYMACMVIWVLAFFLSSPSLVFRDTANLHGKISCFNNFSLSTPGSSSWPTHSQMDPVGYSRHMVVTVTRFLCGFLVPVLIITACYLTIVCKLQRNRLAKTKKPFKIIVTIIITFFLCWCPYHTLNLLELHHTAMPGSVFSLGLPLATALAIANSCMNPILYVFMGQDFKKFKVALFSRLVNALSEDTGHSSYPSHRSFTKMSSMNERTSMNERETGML
C-C chemokine receptor type 10 (Homo sapiens), sequence (P46092 whole entry): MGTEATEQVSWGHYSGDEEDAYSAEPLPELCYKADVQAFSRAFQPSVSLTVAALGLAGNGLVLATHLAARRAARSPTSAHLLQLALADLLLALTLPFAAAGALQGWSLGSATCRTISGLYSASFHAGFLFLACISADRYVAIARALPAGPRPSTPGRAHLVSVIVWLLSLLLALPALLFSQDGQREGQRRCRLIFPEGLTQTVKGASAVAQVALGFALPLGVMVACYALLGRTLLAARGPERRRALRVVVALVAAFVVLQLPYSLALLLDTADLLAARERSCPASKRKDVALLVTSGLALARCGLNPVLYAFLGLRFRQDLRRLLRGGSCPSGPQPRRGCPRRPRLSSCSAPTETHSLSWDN
C-C chemokine receptor type 6 (Homo sapiens), sequence (P51684 whole entry): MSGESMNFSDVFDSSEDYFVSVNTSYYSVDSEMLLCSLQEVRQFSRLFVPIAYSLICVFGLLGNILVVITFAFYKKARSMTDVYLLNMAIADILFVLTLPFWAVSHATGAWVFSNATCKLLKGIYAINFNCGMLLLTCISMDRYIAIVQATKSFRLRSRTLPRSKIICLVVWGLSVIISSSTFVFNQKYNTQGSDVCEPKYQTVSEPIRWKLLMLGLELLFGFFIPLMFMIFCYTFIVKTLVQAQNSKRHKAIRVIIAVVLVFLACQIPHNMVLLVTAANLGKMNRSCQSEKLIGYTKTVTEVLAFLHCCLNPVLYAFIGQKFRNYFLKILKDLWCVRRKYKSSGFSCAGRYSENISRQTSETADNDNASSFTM
C-C chemokine receptor type 7 (Homo sapiens), sequence (P32248 whole entry): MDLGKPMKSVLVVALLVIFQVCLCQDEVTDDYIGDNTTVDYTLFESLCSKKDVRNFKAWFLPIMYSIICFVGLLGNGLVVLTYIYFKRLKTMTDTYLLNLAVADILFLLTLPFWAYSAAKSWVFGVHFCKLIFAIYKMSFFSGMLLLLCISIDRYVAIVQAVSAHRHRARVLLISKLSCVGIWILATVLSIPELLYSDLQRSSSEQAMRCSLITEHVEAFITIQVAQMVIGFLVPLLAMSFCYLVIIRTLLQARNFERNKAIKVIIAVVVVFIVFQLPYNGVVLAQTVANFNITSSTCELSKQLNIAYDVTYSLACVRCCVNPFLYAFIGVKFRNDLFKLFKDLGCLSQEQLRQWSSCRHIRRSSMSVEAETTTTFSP
C-X-C chemokine receptor type 5 (Homo sapiens), sequence (P32302 whole entry): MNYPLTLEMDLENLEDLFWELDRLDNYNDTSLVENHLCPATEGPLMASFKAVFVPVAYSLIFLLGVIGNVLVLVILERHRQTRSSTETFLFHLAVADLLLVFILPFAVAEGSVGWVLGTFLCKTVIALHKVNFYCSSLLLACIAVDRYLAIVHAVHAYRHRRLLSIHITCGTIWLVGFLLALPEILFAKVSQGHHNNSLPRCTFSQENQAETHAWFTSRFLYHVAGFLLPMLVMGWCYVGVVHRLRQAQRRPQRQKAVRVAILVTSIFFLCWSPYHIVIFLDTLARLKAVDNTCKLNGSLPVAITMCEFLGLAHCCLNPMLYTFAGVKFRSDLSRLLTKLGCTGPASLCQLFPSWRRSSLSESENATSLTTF
C-C chemokine receptor type 9 (Homo sapiens), sequence (P51686 whole entry): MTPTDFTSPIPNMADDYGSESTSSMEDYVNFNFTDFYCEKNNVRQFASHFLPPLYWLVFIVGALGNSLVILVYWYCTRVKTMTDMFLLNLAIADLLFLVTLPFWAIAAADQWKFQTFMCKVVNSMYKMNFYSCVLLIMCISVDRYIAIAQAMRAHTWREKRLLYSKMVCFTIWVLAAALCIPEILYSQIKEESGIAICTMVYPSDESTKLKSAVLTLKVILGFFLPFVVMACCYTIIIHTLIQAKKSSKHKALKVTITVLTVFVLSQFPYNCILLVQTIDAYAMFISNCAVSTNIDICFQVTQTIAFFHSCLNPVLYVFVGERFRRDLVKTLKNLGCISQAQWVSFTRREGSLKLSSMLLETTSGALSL
C-C chemokine receptor type 8 (Homo sapiens), sequence (P51685 whole entry): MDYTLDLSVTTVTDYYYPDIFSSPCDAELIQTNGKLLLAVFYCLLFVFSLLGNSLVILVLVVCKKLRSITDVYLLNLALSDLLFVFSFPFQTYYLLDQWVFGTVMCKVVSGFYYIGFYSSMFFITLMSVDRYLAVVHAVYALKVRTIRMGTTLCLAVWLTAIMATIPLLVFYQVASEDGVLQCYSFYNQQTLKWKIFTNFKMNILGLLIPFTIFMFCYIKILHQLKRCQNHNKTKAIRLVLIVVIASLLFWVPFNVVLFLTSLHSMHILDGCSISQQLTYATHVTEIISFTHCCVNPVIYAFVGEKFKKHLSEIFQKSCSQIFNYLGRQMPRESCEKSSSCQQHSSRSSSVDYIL
C-C chemokine receptor type 5 (Homo sapiens), sequence (P51681 whole entry, looked up): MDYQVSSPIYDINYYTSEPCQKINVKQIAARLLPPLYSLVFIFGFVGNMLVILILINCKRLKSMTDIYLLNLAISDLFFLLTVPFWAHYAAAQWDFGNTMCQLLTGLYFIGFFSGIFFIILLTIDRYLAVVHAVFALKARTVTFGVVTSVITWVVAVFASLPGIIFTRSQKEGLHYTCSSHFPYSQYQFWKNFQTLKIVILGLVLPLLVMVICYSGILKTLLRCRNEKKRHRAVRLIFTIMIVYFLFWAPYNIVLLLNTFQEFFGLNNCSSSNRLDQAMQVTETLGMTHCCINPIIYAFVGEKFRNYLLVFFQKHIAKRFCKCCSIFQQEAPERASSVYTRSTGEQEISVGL
C-C chemokine receptor type 1 (Homo sapiens), sequence (P32246 whole entry): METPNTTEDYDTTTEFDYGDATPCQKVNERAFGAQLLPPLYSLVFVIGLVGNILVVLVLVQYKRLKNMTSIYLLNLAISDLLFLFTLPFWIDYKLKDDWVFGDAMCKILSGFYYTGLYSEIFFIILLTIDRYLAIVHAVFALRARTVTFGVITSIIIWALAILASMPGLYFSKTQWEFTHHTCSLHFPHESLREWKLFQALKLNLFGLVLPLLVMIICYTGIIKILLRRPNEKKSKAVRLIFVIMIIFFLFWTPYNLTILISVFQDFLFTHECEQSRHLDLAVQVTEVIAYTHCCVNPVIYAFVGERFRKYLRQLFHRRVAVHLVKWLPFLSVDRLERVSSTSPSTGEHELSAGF
Cytochrome P450 2D6, sequence (P10635 whole entry): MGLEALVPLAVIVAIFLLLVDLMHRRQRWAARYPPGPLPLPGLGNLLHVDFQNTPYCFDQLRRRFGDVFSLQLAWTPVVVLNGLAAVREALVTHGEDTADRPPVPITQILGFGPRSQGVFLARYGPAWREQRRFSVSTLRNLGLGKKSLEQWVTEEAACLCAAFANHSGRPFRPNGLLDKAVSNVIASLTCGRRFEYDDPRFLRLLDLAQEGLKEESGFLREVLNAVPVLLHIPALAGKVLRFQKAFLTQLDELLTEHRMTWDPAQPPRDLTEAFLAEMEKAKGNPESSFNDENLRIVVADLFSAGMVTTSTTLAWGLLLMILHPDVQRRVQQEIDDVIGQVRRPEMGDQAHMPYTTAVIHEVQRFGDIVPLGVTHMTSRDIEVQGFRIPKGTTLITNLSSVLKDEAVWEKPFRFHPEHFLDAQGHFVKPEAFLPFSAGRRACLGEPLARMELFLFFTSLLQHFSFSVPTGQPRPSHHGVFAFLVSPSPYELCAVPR
C-X-C chemokine receptor type 1 (Homo sapiens), sequence (P25024 whole entry): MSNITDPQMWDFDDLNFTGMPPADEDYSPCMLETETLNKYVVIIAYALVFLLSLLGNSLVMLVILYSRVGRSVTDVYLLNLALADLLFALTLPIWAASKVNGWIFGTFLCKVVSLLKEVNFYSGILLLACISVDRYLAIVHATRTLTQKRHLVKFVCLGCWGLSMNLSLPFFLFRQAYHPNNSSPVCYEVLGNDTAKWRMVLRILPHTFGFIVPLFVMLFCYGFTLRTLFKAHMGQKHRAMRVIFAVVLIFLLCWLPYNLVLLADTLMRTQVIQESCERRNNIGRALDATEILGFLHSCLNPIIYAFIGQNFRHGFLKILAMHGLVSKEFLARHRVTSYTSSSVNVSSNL

The compound `C[C@H](c1ccc(Cl)cc1Cl)n1nc(C#N)c2ncc(N3CC([C@H]4CCCN(CCO)C4)C3)nc21` showed a bioavailability in data set [1] of 49%. Also, the clearance in data set [2] stood at 10.2 mL/min/kg; in [5] it was 7.3 mL/min/kg; in [6], 3.7 mL/min/kg; in [17] it was 47.6 mL/min/kg. The outcome in data set [3], in data set [4], in data set [7], in data set [8], in data set [9] and in data set [10] was inactive. Further, the result in data set [11], in data set [12], in [13], in data set [15] and in data set [16] was inactive. Further, the Activity result was “Dose-dependent effect” in the data set on Panc02 and “Not Active” in the data set with Cytochrome P450. At Cytochrome P450 2D6, the IC50 is greater than 40 µM. The result with CT26 was Active. Also, in [14], the AUC(0-t) came out at 751 ng·h/mL.
